From PubChem
STEP inh = inhibitors of human striatal-enriched phosphatase STEP; inhibition, % at 20 µM; P54829; 360,000 tested, 0.25% active; recombinant STEP, OMFP fluorogenic substrate, fluorescence;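 active means inhibition at 20 µM, scaled per plate between control wells, above about 37%, limit read from the data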;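 further: 0% = DMSO with enzyme and substrate and 100% = substrate only without enzyme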
Target sequence (P54829 whole entry, looked up): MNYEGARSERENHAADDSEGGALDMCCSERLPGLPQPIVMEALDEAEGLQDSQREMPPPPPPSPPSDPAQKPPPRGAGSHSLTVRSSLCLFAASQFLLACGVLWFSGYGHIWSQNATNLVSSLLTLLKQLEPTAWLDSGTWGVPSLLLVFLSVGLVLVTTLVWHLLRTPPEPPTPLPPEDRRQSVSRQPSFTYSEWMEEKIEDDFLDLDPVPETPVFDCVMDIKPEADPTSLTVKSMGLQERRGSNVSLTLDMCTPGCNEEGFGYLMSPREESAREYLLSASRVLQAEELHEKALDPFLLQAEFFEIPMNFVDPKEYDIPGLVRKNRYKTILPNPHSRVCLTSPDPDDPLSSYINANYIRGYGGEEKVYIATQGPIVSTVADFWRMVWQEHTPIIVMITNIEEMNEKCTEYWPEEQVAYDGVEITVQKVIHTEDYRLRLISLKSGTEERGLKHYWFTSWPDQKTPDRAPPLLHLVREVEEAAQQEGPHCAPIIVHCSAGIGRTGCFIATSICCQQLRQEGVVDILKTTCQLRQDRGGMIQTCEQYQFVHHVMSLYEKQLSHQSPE
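material = STEP tyrosine phosphatase | reagent = fluorogenic phosphatase substrate OMFP at 25 µM final | doses = single compound dose of 20 µM, 1% DMSO final | schedule = 20 min reaction, room temperature, in the dark | measured by = fluorescence, 480/540 nm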
DNMT1 inh = DNMT1 (human) enzyme inhibition. P26358. DNMT1 molecular beacon, Hinp1I cleavage, fluorescence. inhibition (reported as % activation of signal), % at 10 µM. 360,000 tested, 0.83% active. AID 588458; in the data active means inhibition above about 50%
SUMO1 PPI mod = alters human SUMO1 binding to SIM partners. SUMO1 binding to a labelled peptide, TR-FRET, 1 h. inhibition, % at 20 µM. AID 602429. 360,000 tested, 0.33% active. P63165; in the data active means inhibition above about 37%
Scp1 inh = inhibitors of human Scp-1 phosphatase; Recombinant Scp1, phosphopeptide, malachite green phosphate absorbance; AID 493091; Q9GZU7; inhibition, % at 20 µM; 340,000 tested, 0.88% active;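 active means inhibition above about 50% at 20 µM, limit read from the data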;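 further: plate controls were DMSO wells with enzyme for no effect and wells lacking enzyme for full effect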
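System: SCP-1 catalytic domain; Reagent: Phospho 17-mer peptide substrate; Doses: one concentration, 20 µM, with 1.0% DMSO; Incubation: 45 min room-temperature reaction, 5 min colour, 30 min stabiliser; Signal: Phosphate-binding colour reagent, absorbance read at 630 nm.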
LMPTP block = blocks human LMPTP phosphatase; P24666; recombinant LMPTP-A, OMFP fluorogenic substrate, fluorescence intensity; inhibition, % at 20 µM; 360,000 tested, 0.22% active; AID 651560;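 active means compounds that cut the enzyme signal by at least half of the control window in the single-dose screen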;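 further: plate controls were DMSO wells with enzyme plus substrate for no effect and substrate without enzyme for full effect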
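Assay system: LMPTP-A phosphatase enzyme | Input: 0.625 nM enzyme | Also added: Fluorogenic phosphatase substrate OMFP at 400 µM final | Compound dosing: One test concentration per compound, 20 µM, with 3% DMSO overall | Schedule: 50 min enzyme reaction at room temperature, protected from light | Signal: Fluorescence intensity | Benchmarks: no-enzyme and uninhibited controls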
Beacon interf DR = counter-screen for DNMT1 inhibitors: spectral interference, dose response; shares compounds with DNMT1 inh; molecular beacon fluorescence; IC50, µM; 200 tested, under 10 active; AID 602382; call rule not given here
DNMT1 confirm = DNMT1 inhibition confirmation, single concentration; shares compounds with DNMT1 inh; 2,300 tested, 8% active; DNMT1 molecular beacon HinP1I cleavage, fluorescence; inhibition, % at 10 µM; AID 602385;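 active means average inhibition of at least 30% in the single-concentration confirmation test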
DNMT1 interf = shows spectral interference in the DNMT1 beacon assay | shares compounds with DNMT1 inh | DNMT1 molecular beacon spectral interference counterscreen, fluorescence 485/520 | activation (fluorescence interference), % at 10 µM | 2,300 tested, 1% active;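 active means activation of at least 30% at 10 µM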;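 further: DNMT1 catalytic domain with a HinP1I cleavage step and a FAM/dabcyl DNA beacon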
Numbers without * were called inactive; x = not tested or not shown. Shown are actives, neighbours in structure and some others; about 1.7% of the full set was active somewhere.

SMILES | STEP inh | DNMT1 inh | SUMO1 PPI mod | Scp1 inh | LMPTP block | DNMT1 confirm | DNMT1 interf | others
CCCCNC(=O)C1(C)CCN1C(=O)c1sccc1C (stereo not drawn) | -0.4 | -0.8 | -2.8 | x | 1.0 | x | x
CN(C)c1ccc(NC(=S)NC(=O)/C=C/c2ccc(Cl)cc2)cc1 | 2.0 | 17.2 | -4.1 | -1.6 | 0.1 | x | x
O=C(COc1ccc2ccccc2c1)NCC1CCCO1 (stereo not drawn) | 1.8 | -1.8 | -1.7 | 3.7 | -0.4 | x | x
Cc1ccc(NC(=O)Nc2nnc(-c3ccccc3F)s2)cc1 | -1.4 | 55.6* | 1.5 | -8.9 | 0.2 | 3.7 | 1.0
CC1(C)CC(N2CCCC2)=CC(=[N+]2CCCCCC2)C1 | -0.3 | 2.2 | 0.5 | 19.4 | -0.9 | x | x
COC(=O)C1CCN(C(=O)c2cc(-c3ccco3)nc3ccccc23)CC1 | 6.5 | 85.8* | 12.4 | 69.5* | 46.9 | 49.8* | 3.0 | Beacon interf DR=>99
O=C(c1coc(=O)c(Br)c1)N1CCCc2ccccc21 | 6.2 | 58.1* | 9.0 | 19.1 | 9.6 | 1.8 | 2.5
CCCC1=NN2C(=N)/C(=C\c3ccc(SCc4ccco4)o3)C(=O)N=C2S1 | 16.1 | 104.9* | 50.4* | 80.9* | 51.4* | 14.1 | -0.6
S=c1[nH]nc(-c2n[nH]c3c2CCC3)n1/N=C/C=C/c1ccco1 | 5.7 | 50.9* | 22.5 | -4.3 | 1.3 | 6.4 | 6.1
O=C(Cc1cn2ccsc2n1)Nc1nc2c(s1)CN(Cc1ccccc1)CC2 | -0.9 | 55.8* | 17.2 | 22.1 | 60.7* | 0.5 | 3.0
O=C(O)Cn1ccc2cc(S(=O)(=O)N3CCCCC3)ccc21 | 2.7 | 3.5 | -3.4 | x | 1.6 | x | x
O=C(Cn1cnc2ccc(Cl)cc2c1=O)NC1CCS(=O)(=O)C1 (stereo not drawn) | -1.0 | 2.8 | -3.2 | -6.9 | -0.6 | x | x
COc1ccc(C2C(C(=O)c3ccccc3)=C(C)Nc3nc4ccccc4n32)cc1OC (stereo not drawn) | 3.1 | 58.9* | 0.6 | -0.2 | -1.7 | -0.1 | 1.4
C#CCn1c(=NC(=O)c2cccs2)sc2cccc(OC)c21 | 2.0 | 57.9* | -5.1 | 16.8 | 11.1 | 3.2 | 33.4*
Oc1ccc(Br)cc1/C=N/n1c(-c2ccccc2)n[nH]c1=S | -0.8 | 82.2* | 5.9 | 2.3 | -1.7 | 5.2 | 2.6
Cc1ccc(F)cc1C(=O)N1CCOCC1c1cc(C(=O)Nc2ccccc2)no1 (stereo not drawn) | 0.4 | 3.5 | 3.9 | x | -0.8 | x | x
CCC(C)(C)NC(=O)CN(C(=O)C(=O)Nc1ccc2c(c1)OCCO2)N1CCOCC1 | -1.4 | 1.0 | -0.6 | 36.9 | -0.3 | x | x
Cc1nc(NC(=O)COC(=O)C2CC3CCCC(C2)C3=O)c(Cl)cc1Cl (stereo not drawn) | -1.6 | -0.1 | 1.9 | 2.6 | -0.9 | x | x
C=CCC[C@@H](Cc1ccc(F)cc1)C(=O)OC[C@@H](Cc1c[nH]c2ccccc12)NC(=O)[C@H](CC=C)CC(=O)N[C@H](CO)Cc1ccccc1 | 2.7 | 70.6* | 4.7 | -8.2 | 1.4 | 0.4 | -3.2
CCCCc1nc2sc3c(SCC(=O)NCc4ccco4)ncnc3c2c2c1CCC2 | 4.9 | 78.2* | -110.6 | 46.8 | 2.6 | 6.0 | 4.8
O=C(Nc1cccc(S(=O)(=O)N2CCCCCC2)c1)C1CCN(C(=O)c2ccc(F)cc2)CC1 | -2.6 | -0.9 | 2.8 | -11.8 | 1.3 | x | x
O=C(COC(=O)c1cc[n+]([O-])cc1)Nc1cc([N+](=O)[O-])ccc1Cl | -0.3 | 4.0 | -27.3 | -1.2 | -1.4 | x | x
COc1cccc(-c2cc(=O)c3cc(NC(=O)c4ccccc4)ccc3[nH]2)c1 | -0.7 | 6.0 | 0.0 | -1.3 | -2.1 | x | x
C[n+]1ccccc1/C=C/c1cc(Br)ccc1O | 0.7 | -9.3 | -23.7 | -9.7 | 0.8 | x | x
O=C(N/N=C/c1ccc2c(c1)OCO2)c1sc2cc(Cl)ccc2c1Cl | 5.0 | 67.2* | -2.1 | 3.0 | 1.9 | 3.6 | -4.6
Cc1c(NC(=O)c2nn(C(C)C)c(=O)c3ccccc23)c(=O)n(-c2ccccc2)n1C | -2.0 | -2.0 | -3.6 | x | -0.8 | x | x
COc1ccc(NC(=S)N(CCCN2CCN(C)CC2)Cc2cccs2)cc1 | -3.2 | 2.2 | -2.9 | -4.9 | -7.3 | x | x
CC(=O)NC12CC3CC(C1)CC(C(=O)OCC(=O)c1cc(C)n(C)c1C)(C3)C2 | 2.4 | 51.1* | 0.0 | -2.7 | -0.5 | 3.4 | 2.4
Cc1cc(-c2nc3c4c5c(sc4[nH]c(=O)n3n2)CCC5)c(C)o1 | 1.5 | 65.7* | 16.4 | 58.5* | 5.9 | 4.2 | 0.2
